In ChEMBL document CHEMBL3352584, “Novel DNA gyrase inhibiting spiropyrimidinetriones with a benzisoxazole scaffold: SAR and in vivo characterization” (J Med Chem, 2014):
In brackets after ≈: the same amount, converted by molar mass.

What was measured:
[1] = Fraction unbound in human plasma at 10 uM after 16 hrs by LC-MS/MS analysis; format: ADME, cell-free
Summary of the method: (§1)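 Compound at 10 μM in human, rat or mouse plasma, equilibrium dialysis against buffer at 37 °C for 16 h. Buffer and plasma concentrations measured by LC-MS/MS, and the free fraction taken from their ratio.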

Streptococcus pneumoniae [2] = experiment: Antimicrobial activity against Streptococcus pneumoniae by broth microdilution method; format: functional
Summary of the method: (§2)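 Broth microdilution following CLSI guidelines. Values under 12.5 μM are averages of three or more replicates.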

Escherichia coli [3] = experiment: Antimicrobial activity against tolC-deficient Escherichia coli by broth microdilution method; format: functional; summary of the method: as §2
Staphylococcus aureus [4] = experiment: Antimicrobial activity against methicillin-sensitive Staphylococcus aureus by broth microdilution method in presence of 50% human serum; format: functional
Summary of the method: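 CLSI broth microdilution against methicillin-sensitive S. aureus, run with 50% human serum added to the medium to reflect plasma protein binding. Values under 12.5 μM are averages of three or more replicates.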

Staphylococcus aureus [5] = experiment: Antimicrobial activity against methicillin-resistant and quinolone-resistant Staphylococcus aureus by broth microdilution method; format: functional; summary of the method: as §2
Escherichia coli [6] = experiment: Antimicrobial activity against Escherichia coli by broth microdilution method; format: functional; summary of the method: as §2
Staphylococcus aureus [7] = experiment: Antimicrobial activity against methicillin-sensitive Staphylococcus aureus by broth microdilution method; format: functional; summary of the method: as §2
[8] = Solubility of the compound; format: physicochemical
Haemophilus influenzae = experiment: Antimicrobial activity against Haemophilus influenzae by broth microdilution method; format: functional; summary of the method: as §2
DNA gyrase = DNA gyrase (Escherichia coli, UniProt P0AES4+P0AES6); experiment: Inhibition of Escherichia coli DNA gyrase using fluorescence-tagged DNA by fluorescenct polarization assay; format: protein-complex assay
Summary of the method: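 E. coli DNA gyrase supercoiling assay. The read-out was differential binding of a fluorescence-tagged DNA to relaxed versus supercoiled DNA, giving IC50.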

Streptococcus pyogenes = experiment: Antimicrobial activity against Streptococcus pyogenes by broth microdilution method; format: functional; summary of the method: as §2
[9] = Clearance in rat at 3 mg/kg, iv or at 10 mg/kg, po by LC-MS/MS method; format: ADME, organism-based; conditions: in vivo
Summary of the method: (§3)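 Male mice (CD-1) or male Wistar Hannover rats, three per experiment, given a 15 min iv infusion at 3 mg/kg or oral dosing at 10 mg/kg. Vehicle was DMA:TEG:saline 40/40/20 for mice and meglumine/cyclodextrin for rats. Serial jugular blood was taken over 0–24 h, plasma analysed by LC-MS/MS, and a noncompartmental analysis used. Mean values are given.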

[10] = Bioavailability in rat at 3 mg/kg, iv or at 10 mg/kg, po by LC-MS/MS method; format: ADME, organism-based; conditions: in vivo; summary of the method: as §3
[11] = Fraction unbound in rat plasma at 10 uM after 16 hrs by LC-MS/MS analysis; format: ADME, cell-free; summary of the method: as §1
[12] = Fraction unbound in mouse plasma at 10 uM after 16 hrs by LC-MS/MS analysis; format: ADME, cell-free; summary of the method: as §1
[13] = Bioavailability in mouse at 3 mg/kg, iv or at 10 mg/kg, po by LC-MS/MS method; format: ADME, organism-based; conditions: in vivo; summary of the method: as §3
[14] = Clearance in mouse at 3 mg/kg, iv or at 10 mg/kg, po by LC-MS/MS method; format: ADME, organism-based; conditions: in vivo; summary of the method: as §3
Staphylococcus aureus [15] = experiment: Antimicrobial activity against wild-type Staphylococcus aureus 516 by broth microdilution method; format: functional; summary of the method: as §2
Staphylococcus aureus [16] = experiment: Antimicrobial activity against Staphylococcus aureus 2375 harboring GyrA S84L mutant, GyrB R144A mutant and ParC S80Y/E84G/V693M mutant and ParE N141S mutant by broth microdilution method; format: functional
Staphylococcus aureus [17] = experiment: Antimicrobial activity against Staphylococcus aureus 2792 harboring wild-type GyrA and GyrB R144A mutant by broth microdilution method; format: functional
Streptococcus pneumoniae [18] = experiment: Antimicrobial activity against Streptococcus pneumoniae 2800 harboring GyrB K143I/T172A mutant by broth microdilution method; format: functional
Streptococcus pneumoniae [19] = experiment: Antimicrobial activity against wild-type Streptococcus pneumoniae 548 by broth microdilution method; format: functional; summary of the method: as §2
Streptococcus pneumoniae [20] = experiment: Antimicrobial activity against Streptococcus pneumoniae 2485 harboring GyrA S81F mutant, GyrB D160E/T329A mutant and ParC S79F mutant by broth microdilution method; format: functional

SMILES	fraction unbound at 16 h, 10 µM [1]	MIC (Streptococcus pneumoniae [2]) [µM]	MIC (Escherichia coli [3]) [µM]	MIC (Staphylococcus aureus [4]) [µM]	MIC (Staphylococcus aureus [5]) [µM]	MIC (Escherichia coli [6]) [µM]	MIC (Staphylococcus aureus [7]) [µM]	solubility [8] [µM]	MIC (Haemophilus influenzae) [µM]	IC50 (DNA gyrase) [µM]	MIC (Streptococcus pyogenes) [µM]	other results
C[C@@H]1CN2c3c(cc4c(Cl)noc4c3F)CC3(C(=O)NC(=O)NC3=O)[C@H]2[C@H](C)O1	< 0.01	12 (≈ 5.07 µg/mL)	6.2 (≈ 2.62 µg/mL)	12	0.78 (≈ 0.33 µg/mL)	25 (≈ 10.6 µg/mL)	0.39 (≈ 0.165 µg/mL)	> 1000	25 (≈ 10.6 µg/mL)	0.21	6.2 (≈ 2.62 µg/mL)	–
COc1noc2c(F)c3c(cc12)CC1(C(=O)NC(=O)NC1=O)[C@H]1[C@H](C)O[C@H](C)CN31	0.09	25 (≈ 10.5 µg/mL)	≤ 0.2	–	3.1 (≈ 1.3 µg/mL)	200 (≈ 83.7 µg/mL)	3.1 (≈ 1.3 µg/mL)	510 (≈ 213 µg/mL)	3.1 (≈ 1.3 µg/mL)	0.97	6.2 (≈ 2.59 µg/mL)	–
C[C@@H]1CN2c3c(cc4c(C(F)(F)F)noc4c3F)CC3(C(=O)NC(=O)NC3=O)[C@H]2[C@H](C)O1	< 0.01	12 (≈ 5.48 µg/mL)	≤ 0.2	100	1.6 (≈ 0.73 µg/mL)	25 (≈ 11.4 µg/mL)	0.78 (≈ 0.356 µg/mL)	53 (≈ 24.2 µg/mL)	1.6 (≈ 0.73 µg/mL)	0.61	3.1 (≈ 1.41 µg/mL)	clearance [9]: 2.3 mL/min/kg; bioavailability [10]: 60%; fraction unbound at 16 h, 10 µM [11]: 0.078; fraction unbound at 16 h, 10 µM [12]: 0.078; bioavailability [13]: 63%; clearance [14]: 46 mL/min/kg
Cc1noc2c(F)c3c(cc12)CC1(C(=O)NC(=O)NC1=O)C1C(C)CC(C)CN31 (racemic)	< 0.01	100 (≈ 40 µg/mL)	6.2 (≈ 2.48 µg/mL)	50	25 (≈ 10 µg/mL)	50 (≈ 20 µg/mL)	25 (≈ 10 µg/mL)	< 1	> 200	0.34	200 (≈ 80.1 µg/mL)	–
Cc1noc2c(Cl)c3c(cc12)CC1(C(=O)NC(=O)NC1=O)C1C(C)OC(C)CN31 (racemic)	0.03	50 (≈ 20.9 µg/mL)	≤ 0.2	50	12 (≈ 5.03 µg/mL)	200 (≈ 83.8 µg/mL)	6.2 (≈ 2.6 µg/mL)	330 (≈ 138 µg/mL)	3.1 (≈ 1.3 µg/mL)	0.37	25 (≈ 10.5 µg/mL)	–
C[C@@H]1CN2c3c(cc4c(N)noc4c3F)CC3(C(=O)NC(=O)NC3=O)[C@H]2[C@H](C)O1	0.13	6.2 (≈ 2.5 µg/mL)	≤ 0.2	–	50 (≈ 20.2 µg/mL)	100 (≈ 40.3 µg/mL)	25 (≈ 10.1 µg/mL)	330 (≈ 133 µg/mL)	1.6 (≈ 0.645 µg/mL)	0.26	3.1 (≈ 1.25 µg/mL)	–
CC(=O)NC[C@H]1CN(c2ccc(N3CCOCC3)c(F)c2)C(=O)O1 [LINEZOLID]	0.71	3.1 (≈ 1.05 µg/mL)	20 (≈ 6.75 µg/mL)	12	6.2 (≈ 2.09 µg/mL)	> 200	6.2 (≈ 2.09 µg/mL)	–	23 (≈ 7.76 µg/mL)	> 32	3.1 (≈ 1.05 µg/mL)	–
COCc1noc2c(F)c3c(cc12)CC1(C(=O)NC(=O)NC1=O)C1C(C)OC(C)CN31 (racemic)	0.096	12 (≈ 5.19 µg/mL)	≤ 0.2	–	6.2 (≈ 2.68 µg/mL)	200 (≈ 86.5 µg/mL)	3.1 (≈ 1.34 µg/mL)	180 (≈ 77.8 µg/mL)	12 (≈ 5.19 µg/mL)	1.6	6.2 (≈ 2.68 µg/mL)	–
Cc1noc2c(F)c3c(cc12)CC1(C(=O)NC(=O)NC1=O)[C@H]1[C@H](C)O[C@@H](C)CN31	0.051	> 200	12 (≈ 4.83 µg/mL)	–	> 200	> 200	> 200	340 (≈ 137 µg/mL)	200 (≈ 80.5 µg/mL)	26	> 200	–
Cc1noc2c(F)c3c(cc12)CC1(C(=O)NC(=O)NC1=O)[C@@H]1[C@@H](C)O[C@H](C)CN31	0.082	100 (≈ 40.2 µg/mL)	1.6 (≈ 0.644 µg/mL)	–	50 (≈ 20.1 µg/mL)	> 200	25 (≈ 10.1 µg/mL)	190 (≈ 76.5 µg/mL)	25 (≈ 10.1 µg/mL)	13	200 (≈ 80.5 µg/mL)	–
O=C(O)c1cn(C2CC2)c2cc(N3CCNCC3)c(F)cc2c1=O [CIPROFLOXACIN]	–	1.5 (≈ 0.497 µg/mL)	< 0.1	–	96 (≈ 31.8 µg/mL)	0.06 (≈ 0.0199 µg/mL)	0.91 (≈ 0.302 µg/mL)	–	< 0.1	–	1.5 (≈ 0.497 µg/mL)	–
Cc1noc2c(F)c3c(cc12)CC1(C(=O)NC(=O)NC1=O)C1C(C)OC(C)CN31 (racemic)	0.063	21 (≈ 8.45 µg/mL)	0.3 (≈ 0.121 µg/mL)	–	2.5 (≈ 1.01 µg/mL)	100 (≈ 40.2 µg/mL)	2.8 (≈ 1.13 µg/mL)	> 1000	2.5 (≈ 1.01 µg/mL)	0.38	–	–
C[C@H]1COc2c(N3CCN(C)CC3)c(F)cc3c(=O)c(C(=O)O)cn1c23.C[C@H]1COc2c(N3CCN(C)CC3)c(F)cc3c(=O)c(C(=O)O)cn1c23.O [LEVOFLOXACIN]	–	–	–	–	–	–	–	–	–	–	–	MIC (Staphylococcus aureus [15]): 0.13 µg/mL; MIC (Staphylococcus aureus [16]): > 16 µg/mL; MIC (Staphylococcus aureus [17]): 0.25 µg/mL
CC1CN2c3c(cc4c(C(C)(C)C)noc4c3F)CC3(C(=O)NC(=O)NC3=O)C2C(C)O1 (racemic)	0.042	200 (≈ 88.9 µg/mL)	3.1 (≈ 1.38 µg/mL)	–	18 (≈ 8 µg/mL)	> 200	18 (≈ 8 µg/mL)	770 (≈ 342 µg/mL)	200 (≈ 88.9 µg/mL)	4	50 (≈ 22.2 µg/mL)	–
Cc1noc2c(F)c3c(cc12)CC1(C(=O)NC(=O)NC1=O)[C@@H]1[C@@H](C)O[C@@H](C)CN31	0.035	> 200	50 (≈ 20.1 µg/mL)	–	> 200	> 200	> 200	> 1000	> 200	> 83	–	–
CC1CN2c3c(cc4c(C5CC5)noc4c3F)CC3(C(=O)NC(=O)NC3=O)C2C(C)O1 (racemic)	0.052	25 (≈ 10.7 µg/mL)	≤ 0.2	–	12 (≈ 5.14 µg/mL)	100 (≈ 42.8 µg/mL)	1.6 (≈ 0.685 µg/mL)	29 (≈ 12.4 µg/mL)	3.1 (≈ 1.33 µg/mL)	0.34	6.2 (≈ 2.66 µg/mL)	–
CO[C@@H]1[C@@H](OC(N)=O)[C@@H](O)[C@H](Oc2ccc3c(O)c(NC(=O)c4ccc(O)c(CC=C(C)C)c4)c(=O)oc3c2C)OC1(C)C [NOVOBIOCIN]	–	–	–	–	–	–	–	–	–	–	–	MIC (Streptococcus pneumoniae [18]): > 16 µg/mL; MIC (Streptococcus pneumoniae [19]): 1 µg/mL (≈ 1.63 µM); MIC (Staphylococcus aureus [15]): 0.13 µg/mL (≈ 0.212 µM); MIC (Streptococcus pneumoniae [20]): 0.13 µg/mL (≈ 0.212 µM); MIC (Staphylococcus aureus [16]): 4.3 µg/mL (≈ 7.02 µM); MIC (Staphylococcus aureus [17]): 32 µg/mL (≈ 52.2 µM)
C[C@@H]1CN2c3c(cc4c(C(F)F)noc4c3F)CC3(C(=O)NC(=O)NC3=O)[C@H]2[C@H](C)O1	0.028	3.1 (≈ 1.36 µg/mL)	≤ 0.2	3.1	0.39 (≈ 0.171 µg/mL)	25 (≈ 11 µg/mL)	0.39 (≈ 0.171 µg/mL)	> 1000	0.62 (≈ 0.272 µg/mL)	0.48	1.2 (≈ 0.526 µg/mL)	clearance [9]: 1 mL/min/kg; bioavailability [10]: 87%; fraction unbound at 16 h, 10 µM [11]: 0.043; fraction unbound at 16 h, 10 µM [12]: 0.044; bioavailability [13]: 95%; clearance [14]: 47 mL/min/kg
